Experimental data taken from ChEMBL document CHEMBL4346672, “Antimicrobial and KPC/AmpC inhibitory activity of functionalized benzosiloxaboroles” (Eur J Med Chem, 2019).
Values after ≈ are worked out from the molar mass of the structure shown. Active and inactive are the calls of the source. The calls are words filed in the database; no cut-off is given here.

Assays:
[1] = system: Candida albicans; test: Antifungal activity against Candida albicans ATCC 90028 assessed as decrease in fungal cell growth incubated for 24 hrs by E-test; assay type: functional; settings: ATCC 90028, 24 h
Summary of the method: (§1)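 Yeast strains were stored at -80 °C and subcultured twice on Sabouraud dextrose agar for 24–48 h at 30 °C before testing.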

[2] = system: Candida parapsilosis; test: Antifungal activity against Candida parapsilosis ATCC 22019 assessed as decrease in fungal cell growth incubated for 24 hrs by E-test; assay type: functional; settings: Lodderomyces parapsilosis, ATCC 22019, 24 h
Summary of the method: (§2)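 Yeasts were first subcultured on Sabouraud dextrose agar at 30 °C for 24–48 h. […] The MIC was recorded per Etest recommendations, which covers cases where macro-colonies persist inside the ellipse.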

[3] = system: Candida tropicalis; test: Antifungal activity against Candida tropicalis IBA 171 assessed as decrease in fungal cell growth incubated for 24 hrs by E-test; assay type: functional; settings: IBA 171, 24 h; summary of the method: as §2
[4] = system: Meyerozyma guilliermondii; test: Antifungal activity against Candida guilliermondii IBA 155 assessed as decrease in fungal cell growth incubated for 24 hrs by E-test; assay type: functional; settings: IBA 155, 24 h; summary of the method: as §2
[5] = system: Pichia kudriavzevii; test: Antifungal activity against Candida krusei ATCC 6258 assessed as decrease in fungal cell growth incubated for 24 hrs by E-test; assay type: functional; settings: ATCC 6258, 24 h; summary of the method: as §2
[6] = system: Saccharomyces cerevisiae; test: Antifungal activity against Saccharomyces cerevisiae ATCC 9763 assessed as decrease in fungal cell growth incubated for 24 hrs by E-test; assay type: functional; settings: ATCC 9763, 24 h; summary of the method: as §1
[7] = system: Candida albicans; test: Antifungal activity against Candida albicans ATCC 90028 assessed as diameter of zone inhibition at 0.025 mg incubated for 24 hrs by disc diffusion method; assay type: functional; settings: ATCC 90028, 24 h, read-out: DIZ
Summary of the method: (§3)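 Disc diffusion on Mueller-Hinton II agar with 2% glucose and 0.5 mg/L methylene blue. Compounds were dissolved in DMSO. Yeasts were subcultured on Sabouraud dextrose agar for 24–48 h at 30 °C before testing. Plates were incubated at 35 °C for 24 h.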

[8] = system: Candida parapsilosis; test: Antifungal activity against Candida parapsilosis ATCC 22019 assessed as diameter of zone inhibition at 0.025 mg incubated for 24 hrs by disc diffusion method; assay type: functional; settings: Lodderomyces parapsilosis, ATCC 22019, 24 h; read-out: DIZ; summary of the method: as §3
[9] = system: Candida tropicalis; test: Antifungal activity against Candida tropicalis IBA 171 assessed as diameter of zone inhibition at 0.025 mg incubated for 24 hrs by disc diffusion method; assay type: functional; settings: IBA 171, 24 h, read-out: DIZ; summary of the method: as §3
[10] = system: Meyerozyma guilliermondii; test: Antifungal activity against Candida guilliermondii IBA 155 assessed as diameter of zone inhibition at 0.025 mg incubated for 24 hrs by disc diffusion method; assay type: functional; settings: IBA 155, 24 h, read-out: DIZ; summary of the method: as §3
[11] = system: Pichia kudriavzevii; test: Antifungal activity against Candida krusei ATCC 6258 assessed as diameter of zone inhibition at 0.025 mg incubated for 24 hrs by disc diffusion method; assay type: functional; settings: ATCC 6258, 24 h, read-out: DIZ; summary of the method: as §3
[12] = system: Saccharomyces cerevisiae; test: Antifungal activity against Saccharomyces cerevisiae ATCC 9763 diameter of zone inhibition at 0.025 mg incubated for 24 hrs by disc diffusion method; assay type: functional; settings: ATCC 9763, 24 h, read-out: DIZ; summary of the method: as §3
[13] = Dissociation constant, pKa2 of compound in 0.1 M NaOH by potentiometric analysis; assay type: physicochemical
[14] = system: Staphylococcus aureus; test: Antibacterial activity against Staphylococcus aureus ATCC 6538P assessed as diameter of zone inhibition measured after 18 hrs by CLSI disc diffusion method; assay type: functional
Summary of the method: (§4)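 Disc diffusion on Mueller-Hinton II agar. Compounds dissolved in DMSO. Strains stored at -80 °C and subcultured twice on tryptic soy agar before testing. Inhibition zones read after 35 °C, 18 h.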

[15] = Dissociation constant, pKa1 of compound in 0.1 M NaOH by potentiometric analysis; assay type: physicochemical
[16] = system: Candida albicans; test: Antifungal activity against Candida albicans ATCC 90028 assessed as diameter of zone inhibition incubated for 24 hrs by CLSI disc diffusion method; assay type: functional
Summary of the method: (§5)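 Yeast disc diffusion on Mueller-Hinton agar supplemented with 2% glucose and 0.5 mg/L methylene blue. Compounds in DMSO. Yeasts subcultured on Sabouraud dextrose agar before testing. Zones read after 35 °C, 24 h.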

[17] = system: Candida parapsilosis; test: Antifungal activity against Candida parapsilosis ATCC 22019 assessed as diameter of zone inhibition incubated for 24 hrs by CLSI disc diffusion method; assay type: functional; summary of the method: as §5
[18] = system: Candida tropicalis; test: Antifungal activity against Candida tropicalis IBA 171 assessed as diameter of zone inhibition incubated for 24 hrs by CLSI disc diffusion method; assay type: functional; summary of the method: as §5
[19] = system: Meyerozyma guilliermondii; test: Antifungal activity against Candida guilliermondii IBA 155 assessed as diameter of zone inhibition incubated for 24 hrs by CLSI disc diffusion method; assay type: functional; summary of the method: as §5
[20] = system: Pichia kudriavzevii; test: Antifungal activity against Candida krusei ATCC 6258 assessed as diameter of zone inhibition incubated for 24 hrs by CLSI disc diffusion method; assay type: functional; summary of the method: as §5
[21] = system: Saccharomyces cerevisiae; test: Antifungal activity against Saccharomyces cerevisiae ATCC 9763 diameter of zone inhibition incubated for 24 hrs by CLSI disc diffusion method; assay type: functional
Summary of the method: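 Disc-diffusion run on Mueller-Hinton II agar with 2% glucose and 0.5 mg/L methylene blue, using compounds in DMSO. Yeast was precultured on Sabouraud dextrose agar (24–48 h, 30 °C). Zones read after 24 h at 35 °C.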

[22] = system: Staphylococcus epidermidis; test: Antibacterial activity against Staphylococcus epidermidis ATCC 12228 assessed as diameter of zone inhibition measured after 18 hrs by CLSI disc diffusion method; assay type: functional; summary of the method: as §4
[23] = system: Enterococcus faecalis; test: Antibacterial activity against Enterococcus faecalis ATCC 29212 assessed as diameter of zone inhibition measured after 18 hrs by CLSI disc diffusion method; assay type: functional; summary of the method: as §4
[24] = system: Enterococcus faecium; test: Antibacterial activity against Enterococcus faecium ATCC 6057 assessed as diameter of zone inhibition measured after 18 hrs by CLSI disc diffusion method; assay type: functional; summary of the method: as §4
[25] = system: Bacillus subtilis; test: Antibacterial activity against Bacillus subtilis ATCC 6633 assessed as diameter of zone inhibition measured after 18 hrs by CLSI disc diffusion method; assay type: functional; summary of the method: as §4
[26] = system: Escherichia coli; test: Antibacterial activity against Escherichia coli ATCC 25922 assessed as diameter of zone inhibition measured after 18 hrs by CLSI disc diffusion method; assay type: functional; summary of the method: as §4
[27] = system: Proteus mirabilis; test: Antibacterial activity against Proteus mirabilis ATCC 12453 assessed as diameter of zone inhibition measured after 18 hrs by CLSI disc diffusion method; assay type: functional; summary of the method: as §4
[28] = system: Enterobacter cloacae; test: Antibacterial activity against Enterobacter cloacae DSM 6234 assessed as diameter of zone inhibition measured after 18 hrs by CLSI disc diffusion method; assay type: functional; summary of the method: as §4
[29] = system: Pseudomonas aeruginosa; test: Antibacterial activity against Pseudomonas aeruginosa ATCC 27853 assessed as diameter of zone inhibition measured after 18 hrs by CLSI disc diffusion method; assay type: functional, organism-based; summary of the method: as §4
[30] = system: Acinetobacter baumannii; test: Antibacterial activity against Acinetobacter baumannii ATCC 19606 assessed as diameter of zone inhibition measured after 18 hrs by CLSI disc diffusion method; assay type: functional; summary of the method: as §4
[31] = system: Stenotrophomonas maltophilia; test: Antibacterial activity against Stenotrophomonas maltophilia ATCC 13637 assessed as diameter of zone inhibition measured after 18 hrs by CLSI disc diffusion method; assay type: functional; summary of the method: as §4
[32] = system: Burkholderia cepacia; test: Antibacterial activity against Burkholderia cepacia ATCC 25416 assessed as diameter of zone inhibition measured after 18 hrs by CLSI disc diffusion method; assay type: functional; summary of the method: as §4
[33] = system: Bordetella bronchiseptica; test: Antibacterial activity against Bordetella bronchiseptica ATCC 4617 assessed as diameter of zone inhibition measured after 18 hrs by CLSI disc diffusion method; assay type: functional; summary of the method: as §4
[34] = system: Klebsiella pneumoniae; settings: ATCC 13883
[35] = system: Serratia marcescens; settings: ATCC 13880

OC(Cn1cncn1)(Cn1cncn1)c1ccc(F)cc1F [FLUCONAZOLE]
MIC [1]: 1 µg/mL (≈ 3.27 µM)
MIC [2]: 2 µg/mL (≈ 6.53 µM)
MIC [3]: 0.38 µg/mL (≈ 1.24 µM)
MIC [4]: 0.75 µg/mL (≈ 2.45 µM)
MIC [5]: 64 µg/mL (≈ 209 µM)
MIC [6]: 16 µg/mL (≈ 52.2 µM)
zone of inhibition at 25 µg/disc [7]: 43 mm
zone of inhibition at 25 µg/disc [8]: 32 mm
zone of inhibition at 25 µg/disc [9]: 39 mm
zone of inhibition at 25 µg/disc [10]: 40 mm
zone of inhibition at 25 µg/disc [11]: 16 mm
zone of inhibition at 25 µg/disc [12]: 12 mm

C[Si]1(C)OB(O)c2cc3c(c(F)c21)[Si](C)(C)OB3O
pKa [13]: 8.6
diameter of the inhibition zone (DIZ) [14]: 22 mm
pKa [15]: 5.9
diameter of the inhibition zone (DIZ) [16]: 11 mm
diameter of the inhibition zone (DIZ) [17]: inactive
diameter of the inhibition zone (DIZ) [18]: inactive
diameter of the inhibition zone (DIZ) [19]: inactive
diameter of the inhibition zone (DIZ) [20]: inactive
diameter of the inhibition zone (DIZ) [21]: inactive
diameter of the inhibition zone (DIZ) [22]: 34 mm
diameter of the inhibition zone (DIZ) [23]: 15 mm
diameter of the inhibition zone (DIZ) [24]: 16 mm
diameter of the inhibition zone (DIZ) [25]: 27 mm
diameter of the inhibition zone (DIZ) [26]: inactive
diameter of the inhibition zone (DIZ) [27]: inactive
diameter of the inhibition zone (DIZ) [28]: inactive
diameter of the inhibition zone (DIZ) [29]: inactive
diameter of the inhibition zone (DIZ) [30]: inactive
diameter of the inhibition zone (DIZ) [31]: inactive
diameter of the inhibition zone (DIZ) [32]: inactive
diameter of the inhibition zone (DIZ) [33]: inactive
DIZ [34]: inactive
DIZ [35]: inactive
